In brackets after ≈: the same amount, converted by molar mass.
Columns and labels:
Type in all cases: functional
[1] = test system: Candida parapsilosis; test: Antifungal activity against Candida parapsilosis GC 3074; conditions: Lodderomyces parapsilosis
Method in brief: (§1)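 Yeast MIC by broth microdilution in RPMI-1640. Agent at final 0.03-128 µg/mL, yeast inoculum 0.5-2.5 × 10^3 cfu/mL. MIC read after 48 h incubation at 30 °C.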

[2] = test system: Candida parapsilosis; test: Antifungal activity against Candida parapsilosis GC 3075; conditions: Lodderomyces parapsilosis; method in brief: as §1
[3] = test system: Candida parapsilosis; test: Antifungal activity against Candida parapsilosis GC 3076; conditions: Lodderomyces parapsilosis; method in brief: as §1
[4] = test system: Candida albicans; test: Antifungal activity against Candida albicans GC 3064; method in brief: as §1
[5] = test system: Candida albicans; test: Antifungal activity against Candida albicans GC 3065; method in brief: as §1
[6] = test system: Candida albicans; test: Antifungal activity against Candida albicans GC 3066; method in brief: as §1
[7] = test system: Candida tropicalis; test: Antifungal activity against Candida tropicalis GC 3080; method in brief: as §1
[8] = test system: Candida tropicalis; test: Antifungal activity against Candida tropicalis GC 3081; method in brief: as §1
[9] = test system: Pichia kudriavzevii; test: Antifungal activity against Candida Krussii GC 3067; method in brief: as §1
[10] = test system: Aspergillus fumigatus; test: Antifungal activity against Aspergillus fumigatus GC 3092
[11] = test system: Aspergillus niger; test: Antifungal activity against Aspergillus niger GC 3091
[12] = test system: Kluyveromyces marxianus; test: Antifungal activity against Candida pseudotropicalis GC 3070; method in brief: as §1
[13] = test system: Clavispora lusitaniae; test: Antifungal activity against Candida lusitaniae GC 3068; method in brief: as §1
[14] = test system: Diutina rugosa; test: Antifungal activity against Candida rugosa GC 3077; method in brief: as §1

| SMILES | MIC [1] [µg/mL] | MIC [2] [µg/mL] | MIC [3] [µg/mL] | MIC [4] [µg/mL] | MIC [5] [µg/mL] | MIC [6] [µg/mL] | MIC [7] [µg/mL] | MIC [8] [µg/mL] | MIC [9] [µg/mL] | MIC [10] [µg/mL] | MIC [11] [µg/mL] | MIC [12] [µg/mL] | MIC [13] [µg/mL] | MIC [14] [µg/mL] |
| --- | --- | --- | --- | --- | --- | --- | --- | --- | --- | --- | --- | --- | --- | --- |
| C[C@@H]1[C@H](O)[C@@H](C)/C=C/C=C/C=C/C=C/C=C/C=C/C=C/[C@H](O[C@@H]2O[C@H](C)[C@@H](O)[C@H](N)[C@@H]2O)C[C@@H]2O[C@](O)(C[C@@H](O)C[C@@H](O)[C@H](O)CC[C@@H](O)C[C@@H](O)CC(=O)O[C@H]1C)C[C@H](O)[C@H]2C(=O)O [AMPHOTERICIN B] | 0.25 (≈ 0.271 µM) | 0.5 (≈ 0.541 µM) | 0.5 (≈ 0.541 µM) | 0.5 (≈ 0.541 µM) | 0.25 (≈ 0.271 µM) | 0.25 (≈ 0.271 µM) | 0.5 (≈ 0.541 µM) | 0.5 (≈ 0.541 µM) | 0.5 (≈ 0.541 µM) | 0.25 (≈ 0.271 µM) | 0.25 (≈ 0.271 µM) | 0.25 (≈ 0.271 µM) | 0.25 (≈ 0.271 µM) | 0.5 (≈ 0.541 µM) |
| C\C(=C/C=C/C=C/CC/C=C/C(C)C(O)C(C)C(O)/C=C/C=C/C=C/C=C/C=C/C=C/CC(OS(=O)(=O)O)C(C)C(=O)CC(O)CC(O)/C=C/CC(O)CC(O)CC(O)/C=C/CC(O)CC(O)/C=C/CC(O)CC(O)CCCNC(=N)N)C(=O)O (stereo not given) [CLETHRAMYCIN] | 16 (≈ 13.1 µM) | 16 (≈ 13.1 µM) | 16 (≈ 13.1 µM) | 4 (≈ 3.28 µM) | 4 (≈ 3.28 µM) | 4 (≈ 3.28 µM) | 16 (≈ 13.1 µM) | 8 (≈ 6.57 µM) | 2 (≈ 1.64 µM) | > 128 | 4 (≈ 3.28 µM) | 2 (≈ 1.64 µM) | 4 (≈ 3.28 µM) | 4 (≈ 3.28 µM) |
| C\C(=C/C=C/C=C/CC/C=C/C(C)C(O)C(C)C(O)/C=C/C=C/C=C/C=C/C=C/C=C/CC(O)C(C)C(=O)CC(O)CC(O)/C=C/CC(O)CC(O)CC(O)/C=C/CC(O)CC(O)/C=C/CC(O)CC(O)CCCN)C(=O)O (stereo not given) [MEDIOMYCIN B] | 2 (≈ 1.82 µM) | 4 (≈ 3.65 µM) | 2 (≈ 1.82 µM) | 1 (≈ 0.912 µM) | 1 (≈ 0.912 µM) | 1 (≈ 0.912 µM) | 2 (≈ 1.82 µM) | 2 (≈ 1.82 µM) | 1 (≈ 0.912 µM) | 16 (≈ 14.6 µM) | 1 (≈ 0.912 µM) | 1 (≈ 0.912 µM) | 2 (≈ 1.82 µM) | 1 (≈ 0.912 µM) |

Now from value to compound:

| MIC [1] [µg/mL] | MIC [2] [µg/mL] | MIC [3] [µg/mL] | MIC [4] [µg/mL] | MIC [5] [µg/mL] | MIC [6] [µg/mL] | MIC [7] [µg/mL] | MIC [8] [µg/mL] | MIC [9] [µg/mL] | MIC [10] [µg/mL] | MIC [11] [µg/mL] | MIC [12] [µg/mL] | MIC [13] [µg/mL] | MIC [14] [µg/mL] | SMILES |
| --- | --- | --- | --- | --- | --- | --- | --- | --- | --- | --- | --- | --- | --- | --- |
| 128 (≈ 108 µM) | > 128 | > 128 | 16 (≈ 13.4 µM) | 16 (≈ 13.4 µM) | 32 (≈ 26.9 µM) | 16 (≈ 13.4 µM) | 32 (≈ 26.9 µM) | 8 (≈ 6.72 µM) | > 128 | > 128 | 8 (≈ 6.72 µM) | 16 (≈ 13.4 µM) | 8 (≈ 6.72 µM) | COC(=O)/C(C)=C/C=C/C=C/CC/C=C/C(C)C(O)C(C)C(O)/C=C/C=C/C=C/C=C/C=C/C=C/CC(OS(=O)(=O)O)C(C)C(=O)CC(O)CC(O)/C=C/CC(O)CC(O)CC(O)/C=C/CC(O)CC(O)/C=C/CC(O)CC(O)CCCN (stereo not given) |
| 16 (≈ 13.6 µM) | 16 (≈ 13.6 µM) | 16 (≈ 13.6 µM) | 2 (≈ 1.7 µM) | 2 (≈ 1.7 µM) | 4 (≈ 3.4 µM) | 16 (≈ 13.6 µM) | 8 (≈ 6.8 µM) | 2 (≈ 1.7 µM) | 128 (≈ 109 µM) | 1 (≈ 0.85 µM) | 1 (≈ 0.85 µM) | 2 (≈ 1.7 µM) | 2 (≈ 1.7 µM) | C\C(=C/C=C/C=C/CC/C=C/C(C)C(O)C(C)C(O)/C=C/C=C/C=C/C=C/C=C/C=C/CC(OS(=O)(=O)O)C(C)C(=O)CC(O)CC(O)/C=C/CC(O)CC(O)CC(O)/C=C/CC(O)CC(O)/C=C/CC(O)CC(O)CCCN)C(=O)O (stereo not given) [MEDIOMYCIN A] |
